NCF1 inh – p47phox (human) inhibition; 220,000 tested, 0.53% active; inhibition, % at 24.7 µM; p47phox/p22phox peptide binding, fluorescence polarization, 2 h; AID 1274;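 also: 0% = p47phox with labelled peptide and 100% = labelled peptide alone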
p97 inhibitor – human p97 ATPase inhibition | recombinant p97 ATPase, Kinase-Glo ATP luminescence, 3 h | inhibition, % at 8 µM | 220,000 tested, 0.42% active; in the data active = inhibition above about 15%;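 also: 0% = DMSO vehicle and 100% = wells lacking enzyme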
TbMetRS inhib – Trypanosoma brucei MetRS inhibition. purified T. brucei MetRS, ATP depletion, Kinase-Glo luminescence. inhibition, % at 11.9 µM. 360,000 tested, 0.4% active;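 active = inhibition above a per-plate cutoff of the control wells' mean inhibition plus 3 SD, cut at about 5.5% in these data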;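 also: 0% = DMSO wells median and 100% = median of wells with control inhibitor compound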
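Assay system: T. brucei methionyl-tRNA synthetase, purified | Medium: HEPES buffer with MgCl2, KCl, DTT, spermine, BSA, pyrophosphatase | Compound: 11.9 µM single point | Incubation: 15 min enzyme-compound preincubation, 2 h reaction, 10 min detection, 25 °C | Measured by: Kinase-Glo luciferase luminescence reporting remaining unconsumed ATP | Measure: % inhibition normalized to control-well medians | Replication: Singlicate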
SUMO HTRF inh – blocks human SUMOylation mediated by UBC9; HTRF SUMOylation assay, SAE1/SAE2 + UBC9, in vitro; AID 2006; inhibition, % at 35 µM; 290,000 tested, 0.36% active; P63279; in the data active = inhibition above about 50%, passing the limit was not always enough
14-3-3 Bad PPI – disrupts binding of bovine 14-3-3 zeta to phospho-Bad peptide. inhibition, % at 21.7 µM. TR-FRET 14-3-3zeta/Dy647-pBad peptide displacement, 1 h. 220,000 tested, 0.71% active. P63103;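 active = inhibition above about 70%, limit read from the data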;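 also: 0% = full 14-3-3 plus peptide FRET controls and 100% = background without 14-3-3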
eIF4E 4G PPI – blocks eIF4E binding to eIF4G; AID 782; inhibition, % at 21.7 µM; P63073+Q04637; 220,000 tested, 0.37% active; TR-FRET eIF4E-eIF4GI(517-606) binding, 2 h;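 also: 0% = full FRET control wells and 100% = background wells lacking eIF4GI fragment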
Tb MetRS conf – Trypanosoma brucei MetRS inhibition confirmed; shares compounds with TbMetRS inhib; T. brucei MetRS enzyme, luminescence (ATP depletion); inhibition, % at 11.9 µM; 1,400 tested, 93% active; AID 624412; in the data active = inhibition above about 7%
Jurkat tox – kills Jurkat cells in T. brucei MetRS counterscreen; shares compounds with TbMetRS inhib; Jurkat cells viability, ATP luminescence; inhibition, % at 8.3 µM; 1,400 tested, 12% active; in the data active = inhibition above about 15%;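 also: 0% = vehicle and 100% = reference inhibitor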
TbMetRS FP orth – inhibits T. brucei methionyl tRNA synthetase in orthogonal FP test. 1,400 tested, 44% active. purified T. brucei MetRS, fluorescence polarization. shares compounds with TbMetRS inhib. inhibition, % at 11.9 µM. AID 651607; in the data active = inhibition above about 17%;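 also: 0% = vehicle wells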
Starred values were filed as active, the others as inactive; / = not tested or not shown. Most compounds without a hit are left out; they make up all but 1.6% or so of the library.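 The calls were made as follows, unless noted: active = inhibition above about 30% (limit read from the data); inactive = the rest.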

SMILES	NCF1 inh	p97 inhibitor	TbMetRS inhib	SUMO HTRF inh	14-3-3 Bad PPI	eIF4E 4G PPI	Tb MetRS conf	Jurkat tox	TbMetRS FP orth
COc1ccc(CSCCNC(=S)Nc2ccccc2)cc1Cl	-4	2	28*	2	-24	-3	41*	1	22*
N#C/C(=N\Nc1cc(Cl)cc(Cl)c1)c1nnc2n1CCCCC2	-10	4	24*	1	-12	-2	40*	6	26*
COc1ccc(NC(=O)CN(C)C(=O)CCSc2ccc(F)cc2)cc1	/	/	8.7*	/	/	/	33*	-1	6
COc1cc(/C=N/NC(=O)c2cccc(NC(=O)c3ccccc3C)c2)ccc1O	/	/	5	-2	/	/	/	/	/
O=C(O)c1ccc(CNC(=O)C2CCN(S(=O)(=O)c3cccs3)CC2)cc1	/	/	0	/	/	/	/	/	/
CNC(=O)Nc1ccc2snnc2c1	-4	-2	1	23	7	2	/	/	/
Cc1ccc(Nc2nc(-c3sc(NC(=O)c4cccc(Cl)c4)nc3C)cs2)cc1	-28	2	/	15	47	-16	/	/	/
O=C(O)C1CCCN1c1nc(-c2ccc(Cl)c(Cl)c2)cc(C(F)(F)F)n1 (centres undefined)	/	/	0	/	/	/	/	/	/
Cc1cc(C)c(C)c(S(=O)(=O)Nc2cccc(-n3cnnn3)c2)c1C	/	/	7.3*	8	/	/	17*	9	6
CC(C)CC1NC(=O)N(CCCCN2C(=O)c3ccccc3C2=O)C1=O (centres undefined)	-3	-1	8.8*	7	-7	3	2	2	-3
CC(C)(C)[C@@H]1COC(=O)[C@H](Cc2ccc(F)cc2)C/C=C\C[C@H](CC(=O)N(CCO)Cc2ccccc2)C(=O)N1	/	/	0	/	/	/	/	/	/
O=C(NCc1ccc2c(c1)OCO2)C1CC(=O)N(c2ccc(Cl)cc2)C1 (centres undefined)	/	/	8.9*	-4	/	/	16*	2	8
COc1ccc(CCNC(=O)c2ccc(-c3ccc([N+](=O)[O-])cc3Cl)o2)cc1OC	-6	-8	5.7*	16	-1	4	8.7*	32*	19*
O=C(O)CC1S/C(=N/N=C/c2ccc(-c3ccc(Cl)cc3[N+](=O)[O-])o2)NC1=O (centres undefined)	-25	5	11*	18	-1	4	14*	-4	12
COc1ccc(CCC(=O)Nc2c(-c3ccc(N(C)C)cc3)[nH][nH]c2=O)cc1	/	/	14*	/	/	/	3	2	-1
O=C(CC1C(=O)N(c2ccc(Cl)cc2)C(=S)N1CCc1ccncc1)Nc1ccc(F)cc1 (centres undefined)	-10	-1	21*	-16	0	-9	23*	2	23*
O=C(CNC(=O)c1cccc(Br)c1)N/N=C/c1cccs1	/	/	6.0*	8	/	/	20*	3	2
CCCCn1nnnc1C(c1cc2ccccc2o1)N1CCN(c2cc(C)nc3ccccc23)CC1 (centres undefined)	/	/	0	/	/	/	/	/	/
CCCCCn1c(=O)[nH]c2cc(C(=O)NCc3ccc4c(c3)OCO4)ccc2c1=O	3	0	1	34	16	-1	/	/	/
COc1ccc2[nH]c3c(NCCC4=CCCCC4)ncnc3c2c1	-49	2	18*	-34	-3	6	40*	51*	31*
O=C(NC1CCCCC1)N1CCC(c2nc3ccccc3[nH]2)CC1	-10	-9	1	3	33	-7	/	/	/
CCOC(=O)C1(C(=O)OCC)NC(=O)CC1C(C)C (centres undefined)	/	/	0	/	/	/	/	/	/
Cc1cc(SCC(=O)N/N=C/c2ccc(O)c(O)c2)c(C)cc1Br	-15	11	41*	-21	-16	7	82*	15*	56*
COc1ccc2nc(SCC(=O)NCc3ccc(F)cc3)[nH]c2c1	/	/	2	16	/	/	/	/	/
Cc1cc(C)cc(C(O)c2ncc(-c3ccc4ccccc4c3)[nH]2)c1 (centres undefined)	/	/	7.5*	/	/	/	30*	7	17*
SMILES	NCF1 inh	p97 inhibitor	TbMetRS inhib	SUMO HTRF inh	14-3-3 Bad PPI	eIF4E 4G PPI	Tb MetRS conf	Jurkat tox	TbMetRS FP orth
c1ccc(CNc2nc(NCCc3ccncc3)c3sccc3n2)cc1	/	/	12*	/	/	/	33*	9	19*
COC(=O)C[C@H]1C=C[C@@H](NC(=O)C2CC2)[C@@H](CO)O1	/	/	0	/	/	/	/	/	/
N#Cc1c(NCCCO)nc(-c2ccccc2)c2c1CCCC2	-5	-6	0	14	/	/	/	/	/
Cc1ccc(S(=O)(=O)NC(=O)C2(C)CCN2C(=O)C2CC2)cc1 (centres undefined)	/	/	0	/	/	/	/	/	/
CCN(CC)CC(=O)Nc1c2c(nc3ccccc13)N(C)CC2	/	/	-1	7	/	/	/	/	/
O=C(O)CCCn1c(O)c(C=C2N=c3ccccc3=N2)sc1=S	-27	8	29*	-8	-1	-5	44*	9	20*
Cc1ccc(C(=O)NCCn2c(N)c(C#N)c3nc4ccccc4nc32)cc1	-46	1	1	36	-2	-5	/	/	/
Cn1cc(S(=O)(=O)N2CCOCC2)cc1C(=O)NCc1ccc(Cl)cc1	/	/	36*	6	/	/	51*	-2	28*
Nc1ncnc2nc(SCC(=O)Nc3cccc(C(F)(F)F)c3)[nH]c12	/	/	33*	-4	/	/	57*	-3	28*
Cc1noc(C)c1NC(=O)Nc1cccc2c1O[C@H](CN(C)C(=O)NC(C)C)[C@@H](C)CN([C@H](C)CO)C2=O	/	/	0	/	/	/	/	/	/
Cn1c(CN2CCCC(C(=O)c3ccc4c(c3)OCO4)C2)nc2ccccc21 (centres undefined)	1	-3	6.4*	-16	-12	2	12*	-1	1
COc1ccc(S(=O)(=O)N2CCC(C(=O)NN3CCCCC3)CC2)cc1	/	/	0	/	/	/	/	/	/
Clc1ccc(CCNc2ncnc3nc[nH]c23)cc1	-5	4	11*	-9	-4	1	17*	27*	9
c1ccc2[nH]c(CCCCc3nc4ccccc4[nH]3)nc2c1	/	/	6.4*	18	/	/	16*	1	12
O=C(NCc1nc2ccccc2[nH]1)C1=C[C@H](C2CCCCC2)C[C@H](OCCCCO)O1	/	/	59*	/	/	/	75*	7	53*
CCC(CC)N1CCN(S(=O)(=O)c2ccc(OC)cc2)CC1	/	/	-2	7	/	/	/	/	/
CN(C)c1ccc(/C=C/c2ccc3ccccc3[n+]2C)cc1	-140	-17	-3	-79	-77	-3	/	/	/
Cc1cc(C(=O)CSc2nnc(N)s2)c(C)n1C1CC1	/	/	0	/	/	/	/	/	/
Nc1nnc(COc2ccc(Br)cc2Br)s1	-1	5	21*	25	15	-7	42*	4	20*

From PubChem BioAssay
